# Experiments:
# Progesterone receptor = molecular target: T1, Progesterone receptor (Homo sapiens, UniProt P06401); experiment: Binding affinity to progesterone receptor by fluorescence polarization assay
# T1 sequence (P06401 whole entry): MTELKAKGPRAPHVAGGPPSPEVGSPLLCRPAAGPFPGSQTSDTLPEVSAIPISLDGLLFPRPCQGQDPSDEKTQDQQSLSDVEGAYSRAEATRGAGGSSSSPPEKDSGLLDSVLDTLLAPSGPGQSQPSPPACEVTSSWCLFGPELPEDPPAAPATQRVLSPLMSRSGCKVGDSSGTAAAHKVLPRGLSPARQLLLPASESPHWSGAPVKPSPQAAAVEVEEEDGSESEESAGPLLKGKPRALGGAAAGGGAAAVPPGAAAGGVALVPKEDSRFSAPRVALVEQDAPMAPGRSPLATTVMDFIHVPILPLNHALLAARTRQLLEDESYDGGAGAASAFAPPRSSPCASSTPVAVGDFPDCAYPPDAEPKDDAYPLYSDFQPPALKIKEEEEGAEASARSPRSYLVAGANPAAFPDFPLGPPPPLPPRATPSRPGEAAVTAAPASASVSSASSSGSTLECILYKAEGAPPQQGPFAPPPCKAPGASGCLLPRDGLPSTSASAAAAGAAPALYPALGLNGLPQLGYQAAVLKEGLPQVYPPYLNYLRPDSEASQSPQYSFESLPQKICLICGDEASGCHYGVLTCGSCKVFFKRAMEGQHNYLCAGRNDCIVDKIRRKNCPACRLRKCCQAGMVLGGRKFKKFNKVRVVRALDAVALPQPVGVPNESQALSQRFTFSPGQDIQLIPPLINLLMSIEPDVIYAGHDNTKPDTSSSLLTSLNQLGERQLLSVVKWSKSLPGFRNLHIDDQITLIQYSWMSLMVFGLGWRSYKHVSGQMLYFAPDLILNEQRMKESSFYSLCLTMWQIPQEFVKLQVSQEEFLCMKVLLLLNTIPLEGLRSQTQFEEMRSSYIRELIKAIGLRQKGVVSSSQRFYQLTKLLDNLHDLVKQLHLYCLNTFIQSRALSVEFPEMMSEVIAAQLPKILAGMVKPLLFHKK
# In short: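 Fluorescence polarization competition of test compound against a fluorescently labelled ligand for binding to full-length receptor or its ligand-binding domain.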
# Glucocorticoid receptor [1] = molecular target: T2, Glucocorticoid receptor (Homo sapiens, UniProt P04150); experiment: Transrepression activity of glucocorticoid receptor in human A549 cells expressing AP-1 assessed as inhibition of PMA-induced AP-1 activity by luciferase reporter gene assay; type: cell-based
# T2 sequence (P04150 whole entry): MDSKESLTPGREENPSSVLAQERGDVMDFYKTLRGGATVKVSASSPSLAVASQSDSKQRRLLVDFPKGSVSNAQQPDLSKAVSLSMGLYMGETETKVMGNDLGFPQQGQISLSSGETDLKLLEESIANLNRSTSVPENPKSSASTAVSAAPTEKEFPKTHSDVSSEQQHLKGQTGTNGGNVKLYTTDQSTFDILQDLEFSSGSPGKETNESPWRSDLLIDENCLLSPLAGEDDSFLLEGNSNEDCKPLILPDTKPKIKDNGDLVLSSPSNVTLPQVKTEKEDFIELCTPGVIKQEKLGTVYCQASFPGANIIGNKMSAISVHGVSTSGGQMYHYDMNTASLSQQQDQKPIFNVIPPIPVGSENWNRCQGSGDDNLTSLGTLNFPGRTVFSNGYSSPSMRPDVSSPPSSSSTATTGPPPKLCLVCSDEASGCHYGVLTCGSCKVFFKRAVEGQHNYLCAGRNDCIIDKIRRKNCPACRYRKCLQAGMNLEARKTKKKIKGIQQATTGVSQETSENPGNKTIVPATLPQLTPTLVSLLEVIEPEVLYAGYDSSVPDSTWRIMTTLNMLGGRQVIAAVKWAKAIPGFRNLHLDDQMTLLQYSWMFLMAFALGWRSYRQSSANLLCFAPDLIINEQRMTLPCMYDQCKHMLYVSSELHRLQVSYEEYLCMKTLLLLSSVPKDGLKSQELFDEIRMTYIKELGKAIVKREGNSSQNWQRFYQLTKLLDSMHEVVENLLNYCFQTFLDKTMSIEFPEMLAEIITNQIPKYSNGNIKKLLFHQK
# Glucocorticoid receptor [2] = molecular target: T2, Glucocorticoid receptor; experiment: Transactivation activity of glucocorticoid receptor ligand binding domain expressed in human NP-1 Hela cells co-expressing GAL4 DNA binding domain by luciferase reporter gene assay; type: cell-based
# Glucocorticoid receptor [3] = molecular target: T2, Glucocorticoid receptor; experiment: Transrepression activity of glucocorticoid receptor in human A549 cells assessed as inhibition of IL1beta-stimulated NFkappaB-dependent E-selectin transcription by luciferase reporter gene assay; type: cell-based
# Glucocorticoid receptor [4] = molecular target: T2, Glucocorticoid receptor; experiment: Transactivation activity at glucocorticoid receptor in human 13D3/Huh7 cells assessed as induction of tyrosine aminotransferase activity after 24 hrs; type: cell-based, Huh-7
# [5] = molecular target: T3, Mineralocorticoid receptor (Homo sapiens, UniProt P08235); experiment: Agonist activity at mineralocorticoid receptor in human A549 cells; type: functional, cell-based
# T3 sequence (P08235 whole entry): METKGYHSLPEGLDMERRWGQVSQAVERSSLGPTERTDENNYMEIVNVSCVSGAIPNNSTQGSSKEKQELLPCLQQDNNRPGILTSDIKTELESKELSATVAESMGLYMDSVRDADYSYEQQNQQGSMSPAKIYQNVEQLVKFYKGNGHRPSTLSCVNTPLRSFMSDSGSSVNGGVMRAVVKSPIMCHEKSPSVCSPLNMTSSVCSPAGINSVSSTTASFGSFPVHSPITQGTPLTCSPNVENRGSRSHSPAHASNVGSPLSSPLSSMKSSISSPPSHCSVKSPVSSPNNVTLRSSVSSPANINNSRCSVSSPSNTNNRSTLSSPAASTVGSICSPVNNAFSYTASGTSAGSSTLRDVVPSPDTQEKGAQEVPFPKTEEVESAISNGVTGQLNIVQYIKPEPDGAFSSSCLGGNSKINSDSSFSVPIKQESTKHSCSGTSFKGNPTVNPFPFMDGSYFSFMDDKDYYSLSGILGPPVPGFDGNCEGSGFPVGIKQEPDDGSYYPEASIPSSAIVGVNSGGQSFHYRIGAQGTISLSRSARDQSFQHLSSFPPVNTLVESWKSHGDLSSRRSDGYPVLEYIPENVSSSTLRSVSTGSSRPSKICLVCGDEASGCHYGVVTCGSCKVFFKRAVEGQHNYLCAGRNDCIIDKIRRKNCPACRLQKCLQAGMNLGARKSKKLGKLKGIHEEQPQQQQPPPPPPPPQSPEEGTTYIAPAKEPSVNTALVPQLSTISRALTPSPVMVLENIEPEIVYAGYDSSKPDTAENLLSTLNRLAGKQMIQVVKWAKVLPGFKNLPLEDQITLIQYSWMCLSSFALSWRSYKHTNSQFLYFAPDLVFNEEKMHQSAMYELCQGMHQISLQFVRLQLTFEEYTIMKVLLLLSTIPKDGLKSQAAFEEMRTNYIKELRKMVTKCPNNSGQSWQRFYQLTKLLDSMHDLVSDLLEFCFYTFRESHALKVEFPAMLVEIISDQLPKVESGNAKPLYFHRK
# [6] = Selectivity ratio of Ki of GRapha to Ki of estrogen receptor alpha
compound,measurement,setting,value
CC(C)(C(=O)Nc1nncs1)[C@H]1c2ccccc2Oc2cc(O)ccc21,Ki,Progesterone receptor,53 nM
same,EC50,Glucocorticoid receptor [1],7.8 nM
same,EC50,Glucocorticoid receptor [2],85.7 nM
same,EC50,Glucocorticoid receptor [3],3.5 nM
same,EC50,Glucocorticoid receptor [4],91.3 nM
same,EC50,[5],> 5000 nM
same,Ratio Ki,[6],> 6800
CC(C)(C(=O)Nc1nccs1)[C@@H](c1ccccc1)c1ccc(O)cc1,Ki,Progesterone receptor,273 nM
same,EC50,Glucocorticoid receptor [1],40.9 nM
same,EC50,Glucocorticoid receptor [2],372 nM
same,EC50,Glucocorticoid receptor [3],29.5 nM
same,EC50,Glucocorticoid receptor [4],251 nM
same,EC50,[5],> 5000 nM
same,Ratio Ki,[6],> 6800
CC(C)(C(=O)Nc1nccs1)[C@H]1c2ccccc2Oc2cc(O)ccc21,Ki,Progesterone receptor,22 nM
same,EC50,Glucocorticoid receptor [1],17.5 nM
same,EC50,Glucocorticoid receptor [2],60.1 nM
same,EC50,Glucocorticoid receptor [3],9.3 nM
same,EC50,Glucocorticoid receptor [4],27.1 nM
same,EC50,[5],> 5000 nM
same,Ratio Ki,[6],> 6800
CC(C)(C(=O)Nc1nccs1)[C@@H](c1ccccc1)c1ccc(O)c(Br)c1,Ki,Progesterone receptor,31 nM
same,EC50,Glucocorticoid receptor [1],40.1 nM
same,EC50,Glucocorticoid receptor [2],115 nM
same,EC50,Glucocorticoid receptor [3],8.6 nM
same,EC50,Glucocorticoid receptor [4],142 nM
same,EC50,[5],> 5000 nM
same,Ratio Ki,[6],> 6800
CC(C)(C(=O)Nc1nccs1)[C@@H](c1ccccc1)c1ccc(O)c(F)c1,Ki,Progesterone receptor,53 nM
same,EC50,Glucocorticoid receptor [1],15.9 nM
same,EC50,Glucocorticoid receptor [2],119 nM
same,EC50,Glucocorticoid receptor [3],8.6 nM
same,EC50,Glucocorticoid receptor [4],36.1 nM
same,EC50,[5],> 5000 nM
same,Ratio Ki,[6],> 6800

# From ChEMBL document CHEMBL1799968, “Dimethyl-diphenyl-propanamide derivatives as nonsteroidal dissociated glucocorticoid receptor agonists” (J Med Chem, 2010)
